Laboratory results from ChEMBL document CHEMBL4145524, “Chemoenzymatically synthesized GM3 analogues as potential therapeutic agents to recover nervous functionality after injury by inducing neurite outgrowth” (2018).
Active and inactive are the calls of the source. No cut-off for these calls is given here.

Legend:
PC-12 [1] = assay: Induction of neuritogenesis in rat PC12 cells assessed as neurite bearing cells at 10 uM after 72 hrs by inverted microscopic analysis relative to control; format: functional
Outline: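 PC12 cells (ATCC; grown in DMEM, 10% heat-inactivated horse serum, 5% FBS, 37 °C, 5% CO2) seeded at 2×10^4/well on poly-L-lysine, attached 24 h, then 24 h in low-serum DMEM (1% horse serum, 0.5% FBS). Compound at 10 μM for 72 h, no NGF. Score cells with at least one neurite ≥2× cell-body diameter, ≥200 cells/sample; mean ± S.D., ≥3 repeats.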

PC-12 [2] = assay: Induction of neuritogenesis in NGF-induced rat PC12 cells assessed as neurite bearing cells at 10 uM cotreated with 25 ng/ml NGF after 72 hrs by inverted microscopic analysis relative to control; format: functional
Outline: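 PC12 cells plated on poly-L-lysine-coated wells at 2×10^4/well, switched to DMEM with 1% horse serum and 0.5% FBS for 24 h, then given compound together with NGF 25 ng/ml for 72 h. Inverted microscopy. Percentage of cells bearing at least one neurite twice the cell-body diameter, over ≥200 cells per sample; mean ± S.D., at least three experiments.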

Compound: CCCCCCCCCCCCC/C=C/[C@@H](O)[C@@H](N)CO[C@@H]1O[C@H](CO)[C@H](O)[C@H](O[C@]2(C(=O)O)C[C@H](O)[C@@H](NC(C)=O)[C@H]([C@@H](O)[C@H](O)CO)O2)[C@H]1O
- Activity (PC-12 [1]): 6%
- Activity (PC-12 [2]): Active

Compound: CCCCCCCCCCCCC/C=C/[C@@H](O)[C@@H](N)CO[C@@H]1O[C@H](CO[C@]2(C(=O)O)C[C@H](O)[C@@H](NC(C)=O)[C@H]([C@@H](O)[C@H](O)CO)O2)[C@@H](O)[C@H](O)[C@H]1O
- Activity (PC-12 [1]): 26%
- Activity (PC-12 [2]): >30%

Compound: CCCCCCCCCCCCC/C=C/[C@@H](O)[C@H](CO[C@@H]1O[C@H](CO)[C@@H](O[C@@H]2O[C@H](CO)[C@H](O)[C@H](O[C@]3(C(=O)O)C[C@H](O)[C@@H](NC(=O)CCl)[C@H]([C@@H](O)[C@H](O)CO)O3)[C@H]2O)[C@H](O)[C@H]1O)NC(=O)CCCCCCCCCCCCCCCCC
- Activity (PC-12 [1]): 8%
- Activity (PC-12 [2]): inactive

Compound: CCCCCCCCCCCCC/C=C/[C@@H](O)[C@H](CO[C@@H]1O[C@H](CO)[C@H](O)[C@H](O[C@]2(C(=O)O)C[C@H](O)[C@@H](NC(C)=O)[C@H]([C@@H](O)[C@H](O)CO)O2)[C@H]1O)NC(=O)CCCCCCCCCCCCCCCCC
- Activity (PC-12 [1]): inactive
- Activity (PC-12 [2]): inactive

Compound: CCCCCCCCCCCCC/C=C/[C@@H](O)[C@@H](N)CO[C@@H]1O[C@H](CO[C@]2(C(=O)O)C[C@H](O)[C@@H](NC(C)=O)[C@H]([C@@H](O)[C@H](O)CO)O2)[C@H](O)[C@H](O)[C@H]1O
- Activity (PC-12 [1]): 9%
- Activity (PC-12 [2]): inactive

Compound: CCCCCCCCCCCCC/C=C/[C@@H](O)[C@H](CO[C@@H]1O[C@H](CO[C@]2(C(=O)O)C[C@H](O)[C@@H](NC(C)=O)[C@H]([C@@H](O)[C@H](O)CO)O2)[C@@H](O)[C@H](O)[C@H]1O)NC(=O)CCCCCCCCCCCCCCCCC
- Activity (PC-12 [1]): inactive
- Activity (PC-12 [2]): inactive

Compound: CCCCCCCCCCCCC/C=C/[C@@H](O)[C@H](CO[C@@H]1O[C@H](CO[C@]2(C(=O)O)C[C@H](O)[C@@H](NC(C)=O)[C@H]([C@@H](O)[C@H](O)CO)O2)[C@H](O)[C@H](O)[C@H]1O)NC(=O)CCCCCCCCCCCCCCCCC
- Activity (PC-12 [1]): inactive
- Activity (PC-12 [2]): inactive
